From publication PMC7415964 (The Journal of Biological Chemistry, 2021)
Values belong to the molecule of their own block, whether it stands above or below them. Where a SMILES comes first, the peptide text is derived from it. The star is where a group is joined. FITC = O=C1OC2(c3ccc(O)cc3Oc3cc(O)ccc32)c2ccc(NC(=S)*)cc21

Columns and labels:
[1] = molecular target: C–C motif chemokine ligand 8 (CCL8) (human) (UniProt P80075)
human CCL8-647 (human) = human CCL8-647 (human) (UniProt P80075); test: flow cytometry on cells
human CCL2-647 (human) = human CCL2-647 (human) (UniProt P13500); test: flow cytometry on cells
CCL8 = molecular target: T1, CCL8 (Homo sapiens, UniProt P80075); test: Fluorescence polarization assay, CCL8; assay type: binding; details: fluorescent peptide 50 nM, CCL8 1 μM, 30 min, compared with scrambled control
T1 sequence (P80075 24-99): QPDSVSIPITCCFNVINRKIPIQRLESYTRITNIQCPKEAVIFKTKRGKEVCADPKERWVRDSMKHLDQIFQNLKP
Outline: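 Polarization read with FITC filters, gain set to 35 mP on a peptide-only well, and converted to anisotropy A = 2P/(3 − P). Two technical × three biological replicates. Scrambled FITC peptide as negative control; one-way ANOVA with Sidak's correction.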

CCL7 = test: Fluorescence polarization assay, CCL7; assay type: binding; details: BK1.1FITC 50 nM, chemokine 1 μM, compared with negative control CXCL1
Outline: (§1)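 Polarization read with FITC filters, gain set at 35 mP on a peptide-only well, and converted to anisotropy, A = 2P/(3 − P). CXCL1 negative control. Two technical, three biological replicates. One-way ANOVA with Sidak's correction.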

CCL18 = test: Fluorescence polarization assay, CCL18; assay type: binding; details: BK1.1FITC 50 nM, chemokine 1 μM, compared with negative control CXCL1
Outline: as §1

[2] = molecular target: EVA1(P672_(22-32)) hybrid protein (not stated | Rhipicephalus pulchellus); test: BLI
[3] = molecular target: T2, C–C motif chemokine ligand 8 (CCL8) (human), P80075; test: native MS; details: remark: other sources report otherwise
T2 chain: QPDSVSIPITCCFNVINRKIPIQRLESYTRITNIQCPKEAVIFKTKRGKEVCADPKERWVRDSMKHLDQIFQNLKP

P672–CCL8 complex = test: Hydrogen–deuterium exchange MS of the P672–CCL8 complex; details: complex versus free CCL8; 5 s, 30 s, 5 min, 60 min; triplicate

human CCL2-647 (human), sequence (P13500 24-99): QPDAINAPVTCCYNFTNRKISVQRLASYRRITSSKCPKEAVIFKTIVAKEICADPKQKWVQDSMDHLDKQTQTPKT

Molecule: evasin EVA-P672 (natural protein)
IC50 of inhibition of CCL8-induced THP-1 cell migration [1]: 2.6 nM
IC50 (human CCL8-647 (human)): 21 nM
IC50 (human CCL2-647 (human)): 21 nM

change in anisotropy upon incubation with CCL8 (CCL8): displayed an increase in anisotropy
Molecule: CC(C)[C@H](NC(=O)[C@@H]1CCCN1C(=O)[C@H](CCCCN)NC(=O)[C@H](Cc1ccccc1)NC(=O)[C@H](Cc1ccccc1)NC(=O)[C@H](CC(=O)O)NC(=O)[C@H](CCC(=O)O)NC(=O)[C@H](Cc1ccc(O)cc1)NC(=O)[C@H](CC(=O)O)NC(=O)[C@H](CCC(=O)O)NC(=O)[C@H](CC(=O)O)NC(=O)[C@H](CCC(=O)O)NC(=S)Nc1ccc2c(c1)C(=O)OC21c2ccc(O)cc2Oc2cc(O)ccc21)C(=O)N[C@H](C(=O)N[C@@H](C)C(=O)N[C@@H](Cc1ccc(O)cc1)C(=O)N[C@@H](Cc1ccccc1)C(N)=O)[C@@H](C)O [BK1.1FITC] ({FITC}-EDEDYEDFFKPVTAYF-NH2)
change in anisotropy with CCL7 (CCL7): significant increases in anisotropy
change in anisotropy with CCL18 (CCL18): significant increases in anisotropy

Molecule: C–C motif chemokine ligand 8 (CCL8) (from UniProt P80075 24-99)
Kd [2]: 490 nM

stoichiometry N [3]: 2
B1: C–C motif chemokine ligand 8 (CCL8), P80075 24-99 (ligand)
chain: QPDSVSIPITCCFNVINRKIPIQRLESYTRITNIQCPKEAVIFKTKRGKEVCADPKERWVRDSMKHLDQIFQNLKP
% relative deuterium uptake (%D), CCL8 Arg18–Ser27 (P672–CCL8 complex): −6 to −18%
